Measured values published in publication PMC5966020 (Journal of medicinal chemistry, 2018).
Read-outs that look alike come from different tables or passages of the source. Each block holds one compound with its values, some of them ahead of it.

How the values were obtained:
[1] = biological target: T1, rat brain MAGL (Rattus norvegicus, UniProt Q8R431); experiment: [3H]2-OG hydrolysis assay; format: biochemical; conditions: for IC50: IC50, inhibition of [3H]2-OG hydrolysis, 0.5 μM [3H]2-OG; for pIC50 in [3H]2-OG assay: positive control
T1 sequence (Q8R431 1-303): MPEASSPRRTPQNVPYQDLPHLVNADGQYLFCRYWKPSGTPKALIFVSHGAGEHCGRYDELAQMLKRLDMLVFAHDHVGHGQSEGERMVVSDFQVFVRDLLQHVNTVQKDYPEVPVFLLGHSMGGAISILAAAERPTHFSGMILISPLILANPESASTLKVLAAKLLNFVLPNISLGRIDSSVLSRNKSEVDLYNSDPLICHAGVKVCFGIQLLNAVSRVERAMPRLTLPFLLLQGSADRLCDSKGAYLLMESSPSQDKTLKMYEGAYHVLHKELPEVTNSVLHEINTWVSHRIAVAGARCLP
In short: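 Rat brain preparation, test compound and buffer (10 mM Tris-HCl, 1 mM EDTA, pH 7.4) were preincubated 0–60 min. [3H]2-OG diluted with unlabelled 2-OG was then added to 0.5 μM final, with 0.125% w/v fatty acid-free BSA. Kinetics: no preincubation, 2 min incubation. Reversibility: 60 min preincubation, then 20-fold dilution. JZL184 was the positive control. Means of 3–4 runs.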

[2] = biological target: T2, ABHD6 (Mus musculus, UniProt Q8R2Y0); experiment: activity based protein profiling; format: biochemical; conditions: up to 10 μM concentration
T2 sequence (Q8R2Y0 1-336): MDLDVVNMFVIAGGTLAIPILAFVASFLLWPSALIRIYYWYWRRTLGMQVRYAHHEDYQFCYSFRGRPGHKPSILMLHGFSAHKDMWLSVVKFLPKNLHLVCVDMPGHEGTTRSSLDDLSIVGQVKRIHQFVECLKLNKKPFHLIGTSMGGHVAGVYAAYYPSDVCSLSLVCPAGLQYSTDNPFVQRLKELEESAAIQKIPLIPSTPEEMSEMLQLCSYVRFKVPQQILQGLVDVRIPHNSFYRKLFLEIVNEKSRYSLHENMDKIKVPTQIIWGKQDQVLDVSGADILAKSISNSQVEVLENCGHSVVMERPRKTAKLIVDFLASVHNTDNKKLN
In short: (§1)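 Mouse brain membrane proteome (1 mg/mL) preincubated with DMSO or test compound (1 and 10 μM) for 30 min at 37 °C. FP-rhodamine (1 μM final) was then added for 1–180 min at room temperature. Samples were separated by SDS-PAGE and read by in-gel fluorescence. Band intensity is given relative to DMSO (100%). MJN110 was the positive control; 3 runs.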

[3] = biological target: T3, human recombinant MAGL (hMAGL) (Homo sapiens, UniProt Q99685); experiment: human recombinant MAGL inhibition enzyme assay; format: biochemical
T3 sequence (Q99685 1-303): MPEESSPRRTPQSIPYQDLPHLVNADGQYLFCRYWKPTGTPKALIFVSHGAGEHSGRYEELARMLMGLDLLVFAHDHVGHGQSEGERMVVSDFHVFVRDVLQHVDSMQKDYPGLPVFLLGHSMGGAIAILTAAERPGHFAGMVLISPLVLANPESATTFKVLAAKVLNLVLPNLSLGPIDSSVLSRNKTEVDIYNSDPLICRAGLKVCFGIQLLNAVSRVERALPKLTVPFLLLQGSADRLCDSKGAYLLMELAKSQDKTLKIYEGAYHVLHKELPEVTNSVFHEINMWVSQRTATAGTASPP
In short: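 Commercial MAGL inhibitor screening kit with human recombinant enzyme, run per the manufacturer's instructions. JZL195 was the positive control. IC50 from dose-response curve fitting, averaged over 3–5 runs.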

[4] = biological target: CB1 (Homo sapiens, UniProt P21554); experiment: CB1 receptor agonist and antagonist assays; format: cell-based; conditions: up to 30 μM concentration
Chain of CB1 (P21554 whole entry, species assumed): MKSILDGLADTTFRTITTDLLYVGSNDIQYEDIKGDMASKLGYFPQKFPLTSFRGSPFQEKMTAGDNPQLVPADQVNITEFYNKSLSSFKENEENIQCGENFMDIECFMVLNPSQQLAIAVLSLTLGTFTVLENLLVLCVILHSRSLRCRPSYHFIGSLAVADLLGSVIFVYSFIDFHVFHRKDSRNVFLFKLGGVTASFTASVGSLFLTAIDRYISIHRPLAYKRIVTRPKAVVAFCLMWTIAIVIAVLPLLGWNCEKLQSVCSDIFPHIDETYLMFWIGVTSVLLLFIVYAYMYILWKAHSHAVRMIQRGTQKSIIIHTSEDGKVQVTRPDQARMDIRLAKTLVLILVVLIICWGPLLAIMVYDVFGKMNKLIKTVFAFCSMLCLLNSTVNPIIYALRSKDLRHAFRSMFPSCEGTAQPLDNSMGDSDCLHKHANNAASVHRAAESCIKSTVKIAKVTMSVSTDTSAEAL
In short: (§2)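 Run by the NIMH Psychoactive Drug Screening Program to its published protocols, in agonist and antagonist formats. CP55940 was the agonist control at both receptors. Rimonabant was the CB1 antagonist control and SR144528 the CB2 antagonist control. Dose-response curves were generated, averaged over 3–5 runs.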

[5] = LogP by shake flask method; format: physicochemical; conditions: n-octanol/water
In short: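 n-Octanol/water liquid-liquid partition ('shake flask'), following the OECD 107 guideline. Compound quantified in each phase by LC-MS; n = 3.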

[6] = biological target: T4, ABHD12 (Mus musculus, UniProt Q99LR1); experiment: activity based protein profiling; format: biochemical; conditions: up to 10 μM concentration
T4 sequence (Q99LR1 1-398): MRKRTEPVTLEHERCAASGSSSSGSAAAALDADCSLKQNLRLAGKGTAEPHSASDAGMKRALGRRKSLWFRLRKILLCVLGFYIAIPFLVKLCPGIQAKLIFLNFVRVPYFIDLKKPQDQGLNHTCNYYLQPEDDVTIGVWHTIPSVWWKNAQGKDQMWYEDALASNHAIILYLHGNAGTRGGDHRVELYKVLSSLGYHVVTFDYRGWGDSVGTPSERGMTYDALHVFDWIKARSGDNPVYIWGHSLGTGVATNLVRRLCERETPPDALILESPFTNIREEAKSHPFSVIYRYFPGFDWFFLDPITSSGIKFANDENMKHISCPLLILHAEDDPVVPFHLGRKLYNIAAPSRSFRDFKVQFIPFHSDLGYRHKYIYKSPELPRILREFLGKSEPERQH
In short: as §1

[7] = biological target: CB2 (Homo sapiens, UniProt P34972); experiment: CB2 receptor agonist and antagonist assays; format: cell-based; conditions: up to 30 μM concentration
Chain of CB2 (P34972 whole entry, species assumed): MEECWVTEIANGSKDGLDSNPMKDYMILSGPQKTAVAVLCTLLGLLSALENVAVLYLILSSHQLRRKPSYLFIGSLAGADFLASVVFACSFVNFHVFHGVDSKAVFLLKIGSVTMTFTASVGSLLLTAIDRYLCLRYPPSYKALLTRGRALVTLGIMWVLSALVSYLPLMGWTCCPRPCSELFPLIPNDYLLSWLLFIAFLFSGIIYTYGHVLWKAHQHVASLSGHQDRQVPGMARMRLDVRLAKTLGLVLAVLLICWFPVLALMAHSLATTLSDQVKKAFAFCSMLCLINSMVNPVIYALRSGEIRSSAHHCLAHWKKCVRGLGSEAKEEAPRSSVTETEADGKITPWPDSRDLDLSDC
In short: as §2

[8] = biological target: T5, FAAH (Rattus norvegicus, UniProt P97612); experiment: [3H]AEA hydrolysis assay; format: biochemical
T5 sequence (P97612 1-579): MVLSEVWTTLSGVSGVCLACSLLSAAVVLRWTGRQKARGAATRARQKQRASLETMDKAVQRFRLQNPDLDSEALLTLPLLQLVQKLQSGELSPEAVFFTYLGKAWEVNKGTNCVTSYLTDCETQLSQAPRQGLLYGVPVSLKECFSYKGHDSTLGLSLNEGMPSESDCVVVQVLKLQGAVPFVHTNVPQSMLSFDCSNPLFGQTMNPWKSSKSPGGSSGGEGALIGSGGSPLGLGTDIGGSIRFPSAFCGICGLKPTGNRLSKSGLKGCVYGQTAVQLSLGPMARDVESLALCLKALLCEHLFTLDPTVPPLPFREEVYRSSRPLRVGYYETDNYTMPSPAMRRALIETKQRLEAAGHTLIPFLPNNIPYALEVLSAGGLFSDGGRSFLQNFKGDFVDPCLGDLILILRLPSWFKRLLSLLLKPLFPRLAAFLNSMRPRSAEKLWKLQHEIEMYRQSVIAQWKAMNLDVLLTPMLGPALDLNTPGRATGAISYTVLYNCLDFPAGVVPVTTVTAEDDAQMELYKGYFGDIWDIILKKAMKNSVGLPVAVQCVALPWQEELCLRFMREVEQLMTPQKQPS

[9] = tested on: brain; experiment: PET brain uptake of 19; conditions: in vivo
[10] = biological target: T1, rat brain MAGL; conditions: read-out: IC50, inhibition of [3H]2-OG hydrolysis, cited from earlier work

Ki [1]: 1.03 nM
time-dependency of inhibition ([1]; 0.2, 0.6 and 1 nM inhibitor): time-dependent inhibition
IC50 ([1]; 60 min of pre-incubation): 0.68 nM
IC50 ([1]; without pre-incubation): 3.9 nM
binding mechanism ([1]; dilution experiments and ABPP time course): irreversible binding mechanism
interaction with ABHD6 [2]: No significant interactions
IC50 [3]: 12.7 nM
interaction with CB1 [4]: No significant interactions
logP [5]: 1.23 ± 0.1
interaction with ABHD12 [6]: No significant interactions
interaction with CB2 [7]: No significant interactions
selectivity towards MAGL over FAAH [8]: 30–50 fold
Structure (SMILES): COc1ccc(-c2noc(C3CN(C(=O)OC(C(F)(F)F)C(F)(F)F)C3)n2)cc1 [Compound 10, 1,1,1,3,3,3-hexafluoropropan-2-yl 3-(3-(4-methoxyphenyl)-1,2,4-oxadiazol-5-yl)azetidine-1-carboxylate]

Structure (SMILES): O=C(OC(C(F)(F)F)C(F)(F)F)N1CC(c2nc(-c3ccc(F)cc3)no2)C1 [Compound 19, ^11C-carbonyl labeled 1,1,1,3,3,3-hexafluoropropan-2-yl 3-(3-(4-fluorophenyl)-1,2,4-oxadiazol-5-yl)azetidine-1-carboxylate]
peak SUV in brain [9]: ca. 1.4 SUV

logP [5]: 1.42 ± 0.11
Structure (SMILES): O=C(OC(C(F)(F)F)C(F)(F)F)N1CC(c2nc(-c3cccc(F)c3)no2)C1 [Compound 9, 1,1,1,3,3,3-hexafluoropropan-2-yl 3-(3-(3-fluorophenyl)-1,2,4-oxadiazol-5-yl)azetidine-1-carboxylate]

Structure (SMILES): O=C(Oc1ccc([N+](=O)[O-])cc1)N1CCC(C(O)(c2ccc3c(c2)OCO3)c2ccc3c(c2)OCO3)CC1 [JZL184]
pIC50 in [3H]2-OG assay ([1]; 60 min preincubation): 8.24±0.02
pIC50 in [3H]2-OG assay ([1]; without preincubation): 6.46±0.04
IC50 ([10]; preincubation 0 min): 350 nM
IC50 ([10]; preincubation 30 min): 12 nM
IC50 ([10]; preincubation 60 min): 5.8 nM

Structure (SMILES): O=C(Oc1ccc([N+](=O)[O-])cc1)N1CCN(Cc2cccc(Oc3ccccc3)c2)CC1 [JZL195, reference compound]
block of human recombinant MAGL hydrolysis ([3]; 4.4 μM, positive control): completely blocked

logP [5]: 1.17 ± 0.14
Structure (SMILES): COc1cccc(-c2noc(C3CN(C(=O)OC(C(F)(F)F)C(F)(F)F)C3)n2)c1 [Compound 11, 1,1,1,3,3,3-hexafluoropropan-2-yl 3-(3-(3-methoxyphenyl)-1,2,4-oxadiazol-5-yl)azetidine-1-carboxylate]

Structure (SMILES): O=C(OC(C(F)(F)F)C(F)(F)F)N1CC(c2nc(-c3ccc(F)cc3)no2)C1 [Compound 8, 1,1,1,3,3,3-hexafluoropropan-2-yl 3-(3-(4-fluorophenyl)-1,2,4-oxadiazol-5-yl)azetidine-1-carboxylate]
IC50 [3]: 13.4 nM
logP [5]: 1.45 ± 0.01
